Experiments:
[1] = target: T1, 5-hydroxytryptamine receptor 1A (Rattus norvegicus, UniProt P19327); assay: pKi value against rat 5-hydroxytryptamine 1A receptor.
T1 sequence (P19327 whole entry): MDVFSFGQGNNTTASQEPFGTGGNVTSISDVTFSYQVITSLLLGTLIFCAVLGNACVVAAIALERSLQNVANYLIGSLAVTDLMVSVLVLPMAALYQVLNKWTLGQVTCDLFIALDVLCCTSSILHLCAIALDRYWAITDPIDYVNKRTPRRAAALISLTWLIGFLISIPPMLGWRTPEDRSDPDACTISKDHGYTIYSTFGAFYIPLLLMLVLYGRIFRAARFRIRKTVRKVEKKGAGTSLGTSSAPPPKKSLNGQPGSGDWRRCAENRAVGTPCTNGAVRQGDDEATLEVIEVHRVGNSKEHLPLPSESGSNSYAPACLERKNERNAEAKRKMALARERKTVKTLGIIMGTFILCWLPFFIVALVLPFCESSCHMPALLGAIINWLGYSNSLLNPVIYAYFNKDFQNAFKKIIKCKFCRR

[2] = target: T2, D(2) dopamine receptor (Rattus norvegicus, UniProt P61169); assay: pKi value against rat Dopamine receptor D2.
T2 sequence (P61169 whole entry): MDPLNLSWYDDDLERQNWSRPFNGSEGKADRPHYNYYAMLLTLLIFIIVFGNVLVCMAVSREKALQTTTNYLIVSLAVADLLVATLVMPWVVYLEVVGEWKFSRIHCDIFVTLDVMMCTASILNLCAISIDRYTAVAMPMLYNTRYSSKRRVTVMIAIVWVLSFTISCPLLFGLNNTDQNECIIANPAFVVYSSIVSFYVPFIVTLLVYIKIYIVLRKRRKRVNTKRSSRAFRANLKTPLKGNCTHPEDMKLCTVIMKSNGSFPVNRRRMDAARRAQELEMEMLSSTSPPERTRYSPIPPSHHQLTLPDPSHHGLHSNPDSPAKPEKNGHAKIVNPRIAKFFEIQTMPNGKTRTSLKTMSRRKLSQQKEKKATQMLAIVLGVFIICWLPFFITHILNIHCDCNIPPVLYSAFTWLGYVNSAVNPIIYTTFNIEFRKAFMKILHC

[3] = target: T1, 5-hydroxytryptamine receptor 1A; assay: Binding affinity was evaluated by determining in vitro displacement of [3H]8-OH-DPAT from the central 5-hydroxytryptamine 1A receptor recognition site in rat frontal cortex homogenate.; assay type: tissue-based
[4] = target: T2, D(2) dopamine receptor; assay: In vitro displacement of [3H]spiperone from Dopamine receptor D2 binding site in rat striatum.
[5] = Partition coefficient (logP); assay type: physicochemical; settings: octanol/water
Summary of the method: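 Retention factor k converted via calibration with 10 reference compounds (log Pow 2.1–5.7). Values below 2.1 extrapolated; interpolated values carry 95% confidence interval ±0.4.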

[6] = target: T3, 5-hydroxytryptamine receptor 1A (Homo sapiens, UniProt P08908); assay: In vitro potency at human 5-hydroxytryptamine 1A receptor in inhibiting forskolin-stimulated accumulation of intracellular cAMP; assay type: functional, cell-based
T3 sequence (P08908 whole entry): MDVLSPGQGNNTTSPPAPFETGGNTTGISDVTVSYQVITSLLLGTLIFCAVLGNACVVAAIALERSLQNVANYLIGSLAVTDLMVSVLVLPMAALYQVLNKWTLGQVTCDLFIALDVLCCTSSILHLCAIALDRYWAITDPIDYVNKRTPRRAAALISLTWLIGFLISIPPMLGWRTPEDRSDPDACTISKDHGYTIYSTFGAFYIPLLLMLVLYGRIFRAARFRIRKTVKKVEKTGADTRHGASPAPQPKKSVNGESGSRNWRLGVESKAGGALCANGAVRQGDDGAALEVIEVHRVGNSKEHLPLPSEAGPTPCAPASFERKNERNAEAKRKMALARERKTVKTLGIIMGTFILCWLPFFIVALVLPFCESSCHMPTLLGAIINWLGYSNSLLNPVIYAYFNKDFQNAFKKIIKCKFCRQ
Summary of the method: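 CHO cells stably expressing human 5-HT1A receptor, grown in α-DMEM + 10% fetal calf serum, seeded 3 days before assay. Labelled with [3H]adenine (2 μCi/mL) for 2 h, rinsed with PBS/10 mM IBMX, then stimulated 10 min with forskolin (10^-7 M) plus compound at various concentrations, in quadruplicate. TCA extraction; [3H]cAMP separated on Dowex/alumina columns, scintillation counting. EC50 from three independent experiments.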

For `COc1ccccc1N1CCN(CCCCc2ccc(F)cc2)CC1`, the Ki [1] was 1 nM, the Ki [2] was 3.16 nM and the Ki [3] was 1.1 nM. For the same compound, the Ki [4] was 3.3 nM and the logP [5] was 4.8.

With `COc1ccccc1N1CCN(CCNC(=S)C2CCCCC2)CC1` the Ki [1] was 0.316 nM, the Ki [2] was 6.31 nM and the Ki [3] was 0.32 nM. It also gave a Ki [4] of 6.4 nM and a logP [5] of 3.7.

Compound `COc1ccccc1N1CCN(CCNC(=O)c2cccnc2)CC1` has a Ki [1] of 158 nM, a Ki [2] of 501 nM and a Ki [3] of 140 nM. It also gave a Ki [4] of 570 nM and a logP [5] of 1.2.

Compound `COc1ccccc1N1CCN(CCCOc2ccc(F)cc2)CC1` has a Ki [1] of 3.16 nM, a Ki [2] of 3.16 nM and a Ki [3] of 3.4 nM. It also gave a Ki [4] of 3.3 nM and a logP [5] of 4.1.

In the case of `O=C(NCCN1CCN(c2cccc3c2OCC(CO)O3)CC1)c1ccc(F)cc1` (single isomer, unassigned) [FLESINOXAN], the Ki [3] is reported as 1.7 nM and the Ki [4] is reported as 140 nM.

`O=C(NCCN1CCN(c2ccccc2)CC1)c1ccc(F)cc1` gave a Ki [3] of 4.9 nM.

`COc1ccccc1N1CCN(CCCC(=O)c2ccc(F)cc2)CC1` [FLUANISONE] showed a Ki [1] of 1 nM, a Ki [2] of 2.51 nM and a Ki [3] of 1 nM. The Ki [4] was 3.1 nM and the logP [5] was 3.6.

Work on `COc1ccccc1N1CCN(CCNC(=O)c2ccc[nH]2)CC1` yielded a Ki [1] of 15.8 nM, a Ki [2] of 63.1 nM and a Ki [3] of 16 nM. For the same compound, the Ki [4] was 64 nM and the logP [5] was 1.6.

Compound `c1ccc(N2CCNCC2)cc1` [PHENYLPIPERAZINE] has a Ki [4] of 6800 nM.

For `COc1ccccc1N1CCN(CCNC(=O)c2ccncn2)CC1`, the Ki [1] was 15.8 nM, the Ki [2] was 251 nM and the Ki [3] was 15 nM. For the same compound, the Ki [4] was 250 nM and the logP [5] was 1.5.

`COc1ccccc1N1CCN(CC/C=C/c2ccc(F)cc2)CC1` gave a Ki [1] of 2 nM, a Ki [2] of 3.98 nM and a Ki [3] of 1.8 nM. It also gave a Ki [4] of 4.1 nM and a logP [5] of 4.7.

With `COc1ccccc1N1CCN(CCNC(=O)c2cccs2)CC1` the Ki [1] was 1.58 nM, the Ki [2] was 15.8 nM and the Ki [3] was 1.6 nM. The Ki [4] was 17 nM and the logP [5] was 2.

Compound `COc1ccccc1N1CCN(CCCC(O)c2ccc(F)cc2)CC1` (stereo not drawn) [ANISOPIROL] has a Ki [1] of 2.51 nM, a Ki [2] of 3.16 nM and a Ki [3] of 2.5 nM. The Ki [4] was 3.4 nM and the logP [5] was 3.4.

In the case of `O=C(NCCN1CCN(c2cccc3ccoc23)CC1)c1ccc(F)cc1`, the Ki [4] is reported as 5.3 nM.

With `COc1ccccc1N1CCN(CCOCc2ccc(F)cc2)CC1` the Ki [1] was 20 nM, the Ki [2] was 10 nM and the Ki [3] was 22 nM. For the same compound, the Ki [4] was 10 nM and the logP [5] was 3.6.

`CC1CN(c2cccc3c2OCCO3)CC(C)N1CCNC(=O)c1ccc(F)cc1` (stereo not drawn) showed an EC50 [6] of 0.78 nM.

Work on `COc1ccccc1N1CCN(CCNC(=O)c2ccc(F)cc2)CC1` yielded a Ki [1] of 1 nM, a Ki [3] of 1 nM and a logP [5] of 2.5.

With `COc1ccccc1N1CCN(CCNC(C)=O)CC1` the Ki [1] was 794 nM, the Ki [2] was 1000 nM and the Ki [3] was 800 nM. For the same compound, the Ki [4] was 1100 nM and the logP [5] was 0.5.

Compound `OC[C@@H]1COc2c(cccc2N2CCNCC2)O1` has a Ki [4] greater than 10000 nM.

`COc1ccccc1N1CCN(CCNC(=O)c2ccco2)CC1` gave a Ki [1] of 20 nM, a Ki [2] of 79.4 nM and a Ki [3] of 18 nM. The Ki [4] was 73 nM and the logP [5] was 1.6.

Compound `COc1ccccc1N1CCN(CCNC(=N)C2CCCCC2)CC1` has a Ki [1] of 5.01 nM, a Ki [2] of 126 nM and a Ki [3] of 4.5 nM. For the same compound, the Ki [4] was 130 nM and the logP [5] was 3.4.

Compound `COc1ccccc1N1CCN(CCNC(=O)c2ccccc2)CC1` has a Ki [1] of 1.26 nM, a Ki [2] of 12.6 nM and a Ki [3] of 1.3 nM. It also gave a Ki [4] of 13 nM and a logP [5] of 2.2.

With `c1cc(N2CCNCC2)c2occc2c1` the Ki [4] was 780 nM.

`O=C(NCCN1CCN(c2cccc3c2OCCO3)CC1)c1ccc(F)cc1` gave an EC50 [6] of 0.9 nM and a Ki [4] of 14 nM.

With `COc1ccccc1N1CCN(CCNC(=O)C2CCCCC2)CC1` the Ki [1] was 0.794 nM, the Ki [2] was 12.6 nM and the Ki [3] was 0.8 nM. For the same compound, the Ki [4] was 23 nM and the logP [5] was 2.8.
